Scp-1 inhibitor: Scp-1 phosphatase inhibitors, primary screen, biochemical, colorimetric, uHTS | AID 493091, 2011 | Recombinant Scp1, phosphopeptide, malachite green phosphate absorbance | 340,000 compounds, 0.88% hits | inhibition, % at 20 µM | Carboxy-terminal domain RNA polymerase II polypeptide A small phosphatase 1 (Homo …;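 active means inhibition above about 50% at 20 µM, limit read from the data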
Target sequence (Q9GZU7 76-261 limits assumed): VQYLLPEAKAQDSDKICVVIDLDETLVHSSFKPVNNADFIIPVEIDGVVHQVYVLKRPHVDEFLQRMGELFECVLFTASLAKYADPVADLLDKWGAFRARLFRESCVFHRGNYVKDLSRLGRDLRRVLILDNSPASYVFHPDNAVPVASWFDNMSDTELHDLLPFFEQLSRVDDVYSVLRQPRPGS
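Incubation: 45 min enzyme reaction at room temperature / System: truncated SCP-1 phosphatase (76-261aa) / Reagent: Phospho 17-mer peptide substrate / Buffer or medium: Acidic Tris acetate buffer with magnesium and detergent / Signal: absorbance at 630 nm / Doses: one concentration, 20 µM, with 1.0% DMSO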
LMPTP block: LMPTP phosphatase inhibitors, primary screen, biochemical, fluorescence intensity, uHTS; Low molecular weight phosphotyrosine protein phosphatase (Homo sapiens), P24666; recombinant LMPTP-A, OMFP fluorogenic substrate; inhibition, % at 20 µM; 360,000 compounds, 0.22% hits;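 active means compounds that cut the enzyme signal by at least half of the control window in the single-dose screen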
Target sequence (P24666 whole entry, looked up): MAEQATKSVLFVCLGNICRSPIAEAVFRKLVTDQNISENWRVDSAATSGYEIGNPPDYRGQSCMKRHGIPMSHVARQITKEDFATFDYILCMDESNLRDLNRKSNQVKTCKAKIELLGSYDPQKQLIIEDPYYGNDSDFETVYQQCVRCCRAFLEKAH
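Test system – LMPTP-A enzyme · Amount – LMPTP-A at 0.625 nM final in the reaction · Buffer or medium – Bis-Tris pH 6.0, DTT, detergent · Reagent – OMFP 400 µM · Doses – single 20 µM dose · Schedule – reaction 50 min, room temperature, dark · Detection – fluorescence intensity of OMFP turnover product · Evaluation – percent inhibition versus substrate-only and uninhibited controls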
STEP inh: STEP phosphatase inhibitors, primary screen, biochemical, fluorescence intensity, uHTS. recombinant STEP, OMFP fluorogenic substrate. inhibition, % at 20 µM. 360,000 compounds, 0.25% hits. AID 588621, 2011;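 active means inhibition at 20 µM, scaled per plate between control wells, above about 37%, limit read from the data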
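Material: STEP (striatal-enriched tyrosine phosphatase) enzyme, cell-free; Compound dosing: 20 µM single dose in 1% DMSO; Technique: fluorescence read at 480 nm ex / 540 nm em; Times: reaction 20 min, ambient temperature; Medium: 50 mM Bis-Tris pH 6.0 with 2.5 mM DTT and 0.005% Tween 20; Also added: OMFP at 25 µM.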
SUMO1 PPI mod: modulators of SUMO1 protein-protein interactions, primary screen, biochemical, uHTS | Small ubiquitin-related modifier 1 (Homo sapiens), P63165 | inhibition, % at 20 µM | SUMO1 binding to a labelled peptide, TR-FRET, 1 h | 360,000 compounds, 0.33% hits; in the data active means inhibition above about 37%
Target sequence (P63165 whole entry, looked up): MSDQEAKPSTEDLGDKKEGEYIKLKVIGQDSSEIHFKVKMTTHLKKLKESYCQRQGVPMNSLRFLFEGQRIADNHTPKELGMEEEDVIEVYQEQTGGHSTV
DNMT1 inh: human DNMT1 methyltransferase inhibitors, primary screen, biochemical, molecular beacon, fluorescence, HinP1I cleavage, uHTS; DNA (cytosine-5)-methyltransferase 1 (Homo sapiens), P26358; inhibition (reported as % activation of signal), % at 10 µM; 360,000 compounds, 0.83% hits; in the data active means inhibition above about 50%
CASP6 VEID inh: human caspase-6 inhibitors, primary screen, biochemical, VEID-R110 fluorescence, single point, set 2; P55212; purified caspase-6, Z-VEID-R110 cleavage fluorescence; 350,000 compounds, 0.53% hits; inhibition, % at 12.5 µM;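 active means mean inhibition across replicates at least about 35%, with every replicate also reaching that limit, limit read from the data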
Target sequence (P55212 24-179 limits assumed): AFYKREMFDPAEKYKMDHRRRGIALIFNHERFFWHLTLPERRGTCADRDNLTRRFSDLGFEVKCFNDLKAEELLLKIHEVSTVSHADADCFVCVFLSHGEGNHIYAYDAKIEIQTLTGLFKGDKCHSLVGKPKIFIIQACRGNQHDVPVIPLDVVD
Target sequence (P55212 194-293 limits assumed): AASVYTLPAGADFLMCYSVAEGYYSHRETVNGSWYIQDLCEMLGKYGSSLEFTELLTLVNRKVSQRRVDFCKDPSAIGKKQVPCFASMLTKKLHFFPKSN
Scp-1 conf: Scp-1 phosphatase inhibitors, retest, confirmation, biochemical, colorimetric, single concentration. shares compounds with Scp-1 inhibitor. 2,500 compounds, 61% hits. AID 540281, 2011. inhibition, % at 20 µM. recombinant SCP-1 catalytic domain, phosphate release, malachite green absorbance
Scp-1 MG ctr: colorimetric readout interference by compounds, confirmation, artefact control for Scp-1 inhibitor project, biochemical, single concentration. shares compounds with Scp-1 inhibitor. Colorimetric interference counterscreen, malachite green absorbance 630 nm. apparent inhibition (interference), % at 20 µM. 2,500 tested, under 10 active;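 further: compounds added after enzyme reaction finished so only phosphate colour detection is probed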
Scp1 DSF: Scp-1 binding by thermal shift, confirmation, orthogonal assay for Scp-1 inhibitor project, biophysical, differential scanning fluorimetry. AID 540329, 2011. thermal shift relative to vanadate control, % at 40 µM. Recombinant SCP1, Sypro Orange thermal shift Tm. 1,500 compounds, 25% hits. shares compounds with Scp-1 inhibitor;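 active means substances whose mean melting-temperature shift, as a percentage of the reference inhibitor's shift, reaches about 5.3%, limit read from the data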
Each line names hits and unclear results; the compound was inactive in the other large screens (follow-up assays come after a bar, where shown). This is a sample that favours compounds with a hit; in the whole collection about 1.7% have one here.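 How the source made its calls, unless noted: active means inhibition of at least 30% at 20 µM; inactive means the rest.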

COc1ccc(/C=C2\SC(=S)N(c3cccnc3)C2=O)cc1	none
NS(=O)(=O)c1ccc(CCNC(=O)CSc2ccsc2[N+](=O)[O-])cc1	none
COc1ccc(C2=[N+](C)CCn3cccc32)c(OC)c1	Scp-1 inhibitor 103.3 (no result: CASP6 VEID inh) | Scp-1 conf 95.6 | Scp-1 MG ctr inactive | Scp1 DSF inactive
Cc1ccc(S(=O)(=O)N(C)C[C@@H]2OCCCC[C@@H](C)Oc3ccc(NC(=O)NC(C)C)cc3C(=O)N([C@@H](C)CO)C[C@H]2C)cc1	none (no result: Scp-1 inhibitor, LMPTP block, STEP inh, SUMO1 PPI mod, DNMT1 inh)
CN(C)C(=O)C[C@@H]1C=C[C@H](NC(=O)NC2CCCC2)[C@H](CO)O1	none (no result: Scp-1 inhibitor, LMPTP block, STEP inh, SUMO1 PPI mod, DNMT1 inh)
COc1ccc(OCC(=O)Nc2cccc(-c3nc4ccccc4o3)c2)cc1	none (no result: CASP6 VEID inh)
CC1=NC(C(F)(F)F)(C(F)(F)F)C(C#N)=C(C)N1	Scp-1 inhibitor 56 (no result: CASP6 VEID inh) | Scp-1 conf inactive | Scp-1 MG ctr inactive
Cc1cc(Br)ccc1NC(=O)CN(C)C(=O)Cn1c(=O)cnc2ccccc21	Scp-1 inhibitor 96 | Scp-1 conf 89 | Scp-1 MG ctr inactive | Scp1 DSF inactive
COc1cc(OC)c(C(=O)C=Cc2ccc(OC)c(OC)c2)c(OC)c1	none
C/C(CC(=O)NCc1ccco1)=N\NC(=O)Cc1ccc(-c2ccccc2)cc1	none
COc1ccc(-c2csc(NC(=O)CCNC(=O)c3ccco3)n2)cc1OC	none
Cn1c(NC(=O)Cc2cccc3ccccc23)cc(=O)n(C)c1=O	none | Scp-1 conf inactive | Scp-1 MG ctr inactive
NC(=O)c1ncn([C@@H]2O[C@H](CO)[C@@H](O)[C@H]2O)n1	none
Cc1cc(C)c(NC(=S)N(CCc2ccncc2)C(C)C)c(C)c1	Scp-1 inhibitor 61 | Scp-1 conf inactive | Scp-1 MG ctr inactive
Cc1noc(C)c1NC(=O)Nc1ccc2c(c1)C(=O)N([C@@H](C)CO)C[C@@H](C)[C@H](CN(C)S(=O)(=O)c1ccccc1)OCCCC[C@@H](C)O2	none (no result: Scp-1 inhibitor, LMPTP block, STEP inh, SUMO1 PPI mod, DNMT1 inh)
Cc1cccc(NC(=O)CNC(=O)c2ccc3nc[nH]c3c2)c1C	Scp-1 inhibitor 67.6 | Scp-1 conf 50.6 | Scp-1 MG ctr inactive | Scp1 DSF inactive
Cc1ccc2nc(SCC(=O)Nc3ccc(Br)cc3)nc(=O)n2c1	Scp-1 inhibitor 60 | Scp-1 conf inactive | Scp-1 MG ctr inactive
Cc1cc(S(=O)(=O)N2CCOCC2)ccc1OCC(=O)Nc1ccc(F)cc1F	none
O=C(O)CCCCCCCCCC(=O)c1cccs1	Scp-1 inhibitor 81.1 (no result: CASP6 VEID inh) | Scp-1 conf inactive | Scp-1 MG ctr inactive
O=c1c2ccccc2cnn1CCOc1cccc(Br)c1	none
CC(CC(=O)c1cccs1)CC(=O)c1cccs1	none
O=C1C=C(O)c2cccc(O)c2C1=O	Scp-1 inhibitor 50, CASP6 VEID inh 77 | Scp-1 conf 43 | Scp-1 MG ctr inactive | Scp1 DSF 12
CCN1CCN(CC(=O)c2ccc(OC)cc2)CC1	none
FC(F)c1nc2ccccc2[nH]1	none
Cc1ccc(Nc2nc(C)cc(C)n2)c(Br)c1	none (no result: CASP6 VEID inh)
C/C(=N\NC(=O)c1ccc(N)cc1)C1CC1	none
CCN(CC(=O)Nc1ccc(NC(C)=O)cc1)C(=O)Cc1coc2cc(C)c(C)cc12	none
Cc1ccc2nc3c(cc(C(=O)NCc4ccco4)c(=N)n3Cc3ccco3)c(=O)n2c1	Scp-1 inhibitor 68.6 | Scp-1 conf inactive | Scp-1 MG ctr inactive
CCOC(=O)C1CCCN(C(=O)c2ccc(Cn3c(=S)[nH]c4cc(C(=O)OC)ccc4c3=O)cc2)C1 (stereo not given)	Scp-1 inhibitor 60 | Scp-1 conf 31 | Scp-1 MG ctr inactive | Scp1 DSF inactive
CCOC(=O)C1Nc2ccc(C)cc2C2C=CCC12 (stereo not given)	none
Cc1ccc(-c2cc(C(=O)N3CCN(c4ccc(F)cc4)CC3)c3ccccc3n2)o1	Scp-1 inhibitor 53 (no result: CASP6 VEID inh) | Scp-1 conf inactive | Scp-1 MG ctr inactive
C/C(CC(=O)NC1CCCCC1)=N\NC(=O)Cc1ccc(-c2ccccc2)cc1	Scp-1 inhibitor 69.2 | Scp-1 conf 85.6 | Scp-1 MG ctr inactive | Scp1 DSF inactive
O=C(O)c1ccc(CNc2ccccc2C(=O)O)cc1	Scp-1 inhibitor 53 (no result: CASP6 VEID inh) | Scp-1 conf 54 | Scp-1 MG ctr inactive | Scp1 DSF inactive
CCOC(=O)CN1C(=O)S/C(=C/c2ccc(N3CCCCC3)o2)C1=O	none (no result: CASP6 VEID inh)
O=C(CC1Sc2ccccc2NC1=O)Nc1cccc(C(=O)O)c1 (stereo not given)	Scp-1 inhibitor 59.9 | Scp-1 conf 36.3 | Scp-1 MG ctr inactive | Scp1 DSF inactive
C[C@H](O)C#Cc1cnc2c(c1)C(=O)N([C@@H](C)CO)C[C@H](C)[C@@H](CN(C)C(=O)CN1CCOCC1)O2	none (no result: Scp-1 inhibitor, LMPTP block, STEP inh, SUMO1 PPI mod, DNMT1 inh)
Cn1c(NC(=O)c2ccc(C(C)(C)C)cc2)cc(=O)n(C)c1=O	none | Scp-1 conf inactive | Scp-1 MG ctr inactive
C[C@H](CCC(=O)O)[C@H]1CC[C@H]2[C@@H]3CC[C@@H]4C[C@H](O)CC[C@]4(C)[C@H]3CC[C@]12C	Scp-1 inhibitor 58 | Scp-1 conf 56 | Scp-1 MG ctr inactive | Scp1 DSF inactive
COC(=O)[C@@H]1[C@@H](CO)[C@@H]2Cn3c(ccc(-c4cccc(C(=O)N(C)C)c4)c3=O)[C@@H]2N1CC1CC1	none (no result: Scp-1 inhibitor, LMPTP block, STEP inh, SUMO1 PPI mod, DNMT1 inh)
COC(=O)c1cccc(NC(=O)Cc2coc3cc(OC)ccc23)c1	none (no result: CASP6 VEID inh)
C[N+](C)(C)c1ccc(/C=N/Nc2nc(Cl)c(C#N)c(Cl)c2Cl)cc1	Scp-1 inhibitor 53 (no result: CASP6 VEID inh) | Scp-1 conf inactive | Scp-1 MG ctr inactive
O=S(=O)(NCC[C@@H]1CC[C@@H](NS(=O)(=O)c2cccc(Cl)c2)[C@H](CO)O1)c1cccc(F)c1	none (no result: Scp-1 inhibitor, LMPTP block, STEP inh, SUMO1 PPI mod, DNMT1 inh)
